Values after ≈ are worked out from the molar mass of the structure shown. Active and inactive are the calls of the source. No cut-off for these calls is given here.
What was measured:
[1] = test system: Salmonella typhimurium; experiment: Antimicrobial activity against Salmonella Typhimurium NCIM 2501 at 1000 ug/disk after 24 hrs by disk diffusion method; format: functional, Salmonella enterica subsp. enterica serovar Typhimurium; conditions: Salmonella enterica, NCIM 2501, 24 h; read-out: DIZ
Summary of the method: (§1)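 Disc diffusion. 100 µl of bacterial suspension at 10⁸ CFU/ml was spread on Mueller–Hinton agar. Discs loaded with test compound dissolved in DMSO were placed on the lawn, with a DMSO-only disc as negative control. Plates were incubated at 37 °C for 24 h, and the inhibition zone diameter was measured.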

[2] = test system: Escherichia coli; experiment: Antimicrobial activity against Escherichia coli NCIM 2065 at 1000 ug/disk after 24 hrs by disk diffusion method; format: functional; conditions: NCIM 2065, 24 h, read-out: DIZ
Summary of the method: (§2)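 Disc diffusion on Mueller–Hinton agar. 100 µl of bacterial suspension at 10⁸ CFU/ml is spread on the plate. Discs carry test compounds at two loadings, dissolved in DMSO; DMSO alone serves as negative control. Ofloxacin disc is the positive reference. Plates are incubated at 37 °C for 24 h, and the inhibition zone diameter is measured.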

[3] = test system: Aspergillus flavus; experiment: Antimicrobial activity against Aspergillus flavus NCIM 902 at 1000 ug/disk after 72 hrs by disk diffusion method; format: functional; conditions: NCIM 902, 72 h, read-out: DIZ
Summary of the method: (§3)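 Disc diffusion on Sabouraud's dextrose agar. 100 µl of fungal suspension at 10⁶ CFU/ml is spread on the plate. Discs carry test compounds at two loadings in DMSO; DMSO alone is the negative control. Clotrimazole disc is the positive reference. Plates are incubated at 27 °C for 72 h, and the zone of inhibition diameter is measured.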

[4] = test system: Rhodotorula mucilaginosa; experiment: Antimicrobial activity against Rhodotorula rubra NCIM 3174 at 500 ug/disk after 72 hrs by disk diffusion method; format: functional; conditions: NCIM 3174, 72 h, read-out: DIZ
Summary of the method: (§4)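 Fungal disc diffusion. 100 µl of suspension at 10⁶ CFU/ml was spread on Sabouraud's dextrose agar. Discs carrying test compound in DMSO were applied, with a DMSO-only disc as negative control. Plates were incubated at 27 °C for 72 h, and the zone of inhibition diameter was measured.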

[5] = test system: Penicillium chrysogenum; experiment: Antimicrobial activity against Penicillium chrysogenum NCIM 707 at 500 ug/disk after 72 hrs by disk diffusion method; format: functional; summary of the method: as §3
[6] = test system: Aspergillus fumigatus; experiment: Antimicrobial activity against Aspergillus fumigatus NCIM 902 at 1000 ug/disk after 72 hrs by disk diffusion method; format: functional; summary of the method: as §3
[7] = test system: Aliivibrio fischeri; experiment: Antimicrobial activity against Vibrio fischeri NCIM 2154 at 500 ug/disk after 24 hrs by disk diffusion method; format: functional; conditions: NCIM 2154, 24 h, read-out: DIZ; summary of the method: as §1
[8] = test system: Aspergillus flavus; experiment: Antimicrobial activity against Aspergillus flavus NCIM 902 after 72 hrs by serial dilution method; format: functional; conditions: NCIM 535, 72 h, in the assay text read “NCIM 535” for “NCIM 902”
Summary of the method: (§5)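 MIC by broth dilution in Sabouraud's dextrose broth, only for fungi sensitive in disc diffusion. Two-fold serial dilutions of compounds are made in 1 ml broth per tube, range 3.9 to 1000. Inoculated tubes are incubated at 27 °C for 72 h.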

[9] = test system: Rhodococcus corynebacterioides; experiment: Antimicrobial activity against Corynebacterium rubrum NCIM 2252 at 1000 ug/disk after 24 hrs by disk diffusion method; format: functional; conditions: Rhodococcoides corynebacterioides, NCIM 2252, 24 h; read-out: DIZ; summary of the method: as §2
[10] = test system: Aspergillus flavus; experiment: Antimicrobial activity against Aspergillus flavus NCIM 902 at 500 ug/disk after 72 hrs by disk diffusion method; format: functional; conditions: NCIM 902, 72 h, read-out: DIZ; summary of the method: as §3
[11] = test system: Trichoderma viride; experiment: Antimicrobial activity against Trichoderma viride NCIM 1195 after 72 hrs by serial dilution method; format: functional; conditions: NCIM 1195, 72 h
Summary of the method: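 MIC by broth dilution in Sabouraud's dextrose broth, run only on fungi found sensitive in the disc assay. Twofold serial dilutions were made in 1 ml broth per tube, covering 3.9 to 1000. Inoculated tubes were incubated at 27 °C for 72 h.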

[12] = test system: Lipomyces lipofer; experiment: Antimicrobial activity against Lipomyces lipofer NCIM 3252 at 500 ug/disk after 72 hrs by disk diffusion method; format: functional; summary of the method: as §3
[13] = test system: Aspergillus parasiticus; experiment: Antimicrobial activity against Aspergillus parasiticus NCIM 904 at 500 ug/disk after 72 hrs by disk diffusion method; format: functional; conditions: NCIM 904, 72 h, read-out: DIZ; summary of the method: as §3
[14] = test system: Pseudomonas aeruginosa; experiment: Antimicrobial activity against Pseudomonas aeruginosa NCIM 2200 at 500 ug/disk after 24 hrs by disk diffusion method; format: functional; conditions: NCIM 2200, 24 h, read-out: DIZ; summary of the method: as §1
[15] = test system: Aliivibrio fischeri; experiment: Antimicrobial activity against Vibrio fischeri NCIM 2154 at 1000 ug/disk after 24 hrs by disk diffusion method; format: functional; conditions: NCIM 2154, 24 h, read-out: DIZ; summary of the method: as §1
[16] = test system: Klebsiella aerogenes; experiment: Antimicrobial activity against Klebsiella aerogenes NCIM 2239 at 1000 ug/disk after 24 hrs by disk diffusion method; format: functional; conditions: NCIM 2239, 24 h, read-out: DIZ; summary of the method: as §2
[17] = test system: Escherichia coli; experiment: Antimicrobial activity against Escherichia coli NCIM 2065 after 24 hrs by serial dilution method; format: functional; conditions: NCIM 2065, 24 h
Summary of the method: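 Broth dilution MIC in nutrient broth, run only for organisms found sensitive in disc diffusion. Compounds are two-fold serially diluted in 1 ml sterile broth per tube, spanning 3.9 to 1000. Inoculated tubes are incubated at 37 °C for 24 h.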

[18] = test system: Proteus vulgaris; experiment: Antimicrobial activity against Proteus vulgaris NCIM 2027 at 1000 ug/disk after 24 hrs by disk diffusion method; format: functional; conditions: NCIM 2027, 24 h, read-out: DIZ; summary of the method: as §2
[19] = test system: Escherichia coli; experiment: Antimicrobial activity against Escherichia coli NCIM 2065 at 500 ug/disk after 24 hrs by disk diffusion method; format: functional; conditions: NCIM 2065, 24 h, read-out: DIZ; summary of the method: as §2
[20] = test system: Pseudomonas aeruginosa; experiment: Antimicrobial activity against Pseudomonas aeruginosa NCIM 2200 at 1000 ug/disk after 24 hrs by disk diffusion method; format: functional; conditions: NCIM 2200, 24 h, read-out: DIZ; summary of the method: as §2
[21] = test system: Trichoderma viride; experiment: Antimicrobial activity against Trichoderma viride NCIM 1195 at 1000 ug/disk after 72 hrs by disk diffusion method; format: functional; conditions: NCIM 1195, 72 h, read-out: DIZ; summary of the method: as §4
[22] = test system: Rhodococcus corynebacterioides; experiment: Antimicrobial activity against Corynebacterium rubrum NCIM 2252 at 500 ug/disk after 24 hrs by disk diffusion method; format: functional; conditions: Rhodococcoides corynebacterioides, NCIM 2252, 24 h; read-out: DIZ; summary of the method: as §2
[23] = test system: Proteus vulgaris; experiment: Antimicrobial activity against Proteus vulgaris NCIM 2027 at 500 ug/disk after 24 hrs by disk diffusion method; format: functional; conditions: NCIM 2027, 24 h, read-out: DIZ; summary of the method: as §2
[24] = test system: Penicillium chrysogenum; experiment: Antimicrobial activity against Penicillium chrysogenum NCIM 707 at 1000 ug/disk after 72 hrs by disk diffusion method; format: functional; summary of the method: as §3
[25] = test system: Staphylococcus; experiment: Antimicrobial activity against Staphylococcus albus NCIM 2178 at 1000 ug/disk after 24 hrs by disk diffusion method; format: functional; conditions: NCIM 2178, 24 h, read-out: DIZ; summary of the method: as §1
[26] = test system: Bacillus subtilis; experiment: Antimicrobial activity against Bacillus subtilis NCIM 2063 at 500 ug/disk after 24 hrs by disk diffusion method; format: functional; conditions: NCIM 2063, 24 h, read-out: DIZ; summary of the method: as §2
[27] = test system: Rhodotorula mucilaginosa; experiment: Antimicrobial activity against Rhodotorula rubra NCIM 3174 at 1000 ug/disk after 72 hrs by disk diffusion method; format: functional; conditions: NCIM 3174, 72 h, read-out: DIZ; summary of the method: as §4
[28] = test system: Klebsiella aerogenes; experiment: Antimicrobial activity against Klebsiella aerogenes NCIM 2239 at 500 ug/disk after 24 hrs by disk diffusion method; format: functional; conditions: NCIM 2239, 24 h, read-out: DIZ; summary of the method: as §2
[29] = test system: Trichoderma viride; experiment: Antimicrobial activity against Trichoderma viride NCIM 1195 at 500 ug/disk after 72 hrs by disk diffusion method; format: functional; conditions: NCIM 1195, 72 h, read-out: DIZ; summary of the method: as §4
[30] = test system: Bacillus cereus; experiment: Antimicrobial activity against Bacillus cereus NCIM 2155 at 500 ug/disk after 24 hrs by disk diffusion method; format: functional; summary of the method: as §2
[31] = test system: Aspergillus parasiticus; experiment: Antimicrobial activity against Aspergillus parasiticus NCIM 904 after 72 hrs by serial dilution method; format: functional; conditions: NCIM 904, 72 h; summary of the method: as §5
[32] = test system: Bacillus cereus; experiment: Antimicrobial activity against Bacillus cereus NCIM 2155 at 1000 ug/disk after 24 hrs by disk diffusion method; format: functional; summary of the method: as §2

Compound	zone of inhibition at 1000 µg/disc [1]	zone of inhibition at 1000 µg/disc [2]	zone of inhibition at 1000 µg/disc [3]	zone of inhibition at 500 µg/disc [4]	zone of inhibition at 500 µg/disc [7]	MIC [8]	zone of inhibition at 1000 µg/disc [9]	zone of inhibition at 500 µg/disc [10]	MIC [11]	zone of inhibition at 500 µg/disc [13]	zone of inhibition at 500 µg/disc [14]	zone of inhibition at 1000 µg/disc [15]	zone of inhibition at 1000 µg/disc [16]	MIC [17]	zone of inhibition at 1000 µg/disc [18]	zone of inhibition at 500 µg/disc [19]	zone of inhibition at 1000 µg/disc [20]	zone of inhibition at 1000 µg/disc [21]	zone of inhibition at 500 µg/disc [22]	zone of inhibition at 500 µg/disc [23]	other results
O=C1CCCC2=C1C(c1ccc(O)cc1)c1ccc3ccccc3c1N2 (centres undefined)	9 mm	9 mm	8 mm	12 mm	7 mm	125 µg/mL (≈ 366 µM)	9 mm	7 mm	31.2 µg/mL (≈ 91.4 µM)	12 mm	7 mm	9 mm	10 mm	125 µg/mL (≈ 366 µM)	9 mm	7 mm	9 mm	11 mm	7 mm	7 mm	zone of inhibition at 500 µg/disc ([5]; NCIM 707, 72 h, read-out: DIZ): 9 mm; diameter of the inhibition zone (DIZ) [6]: inactive; zone of inhibition at 500 µg/disc ([12]; NCIM 3252, 72 h, read-out: DIZ): 10 mm; zone of inhibition at 1000 µg/disc ([24]; NCIM 707, 72 h, read-out: DIZ): 10 mm; zone of inhibition at 1000 µg/disc [25]: 10 mm; zone of inhibition at 500 µg/disc [26]: 9 mm; zone of inhibition at 1000 µg/disc [27]: 14 mm; zone of inhibition at 500 µg/disc [28]: 7 mm; zone of inhibition at 500 µg/disc [29]: 10 mm; diameter of the inhibition zone (DIZ) [30]: inactive; MIC [31]: 15.6 µg/mL (≈ 45.7 µM); diameter of the inhibition zone (DIZ) [32]: inactive
CC1(C)CC(=O)C2=C(C1)Nc1c(ccc3ccccc13)C2c1ccc(Cl)cc1 (centres undefined)	11 mm	9 mm	8 mm	9 mm	7 mm	125 µg/mL (≈ 322 µM)	10 mm	7 mm	62.5 µg/mL (≈ 161 µM)	12 mm	7 mm	9 mm	11 mm	62.5 µg/mL (≈ 161 µM)	10 mm	7 mm	9 mm	9 mm	7 mm	9 mm	diameter of the inhibition zone (DIZ) [5]: inactive; zone of inhibition at 1000 µg/disc ([6]; NCIM 902, 72 h, read-out: DIZ): 8 mm; diameter of the inhibition zone (DIZ) [12]: inactive; diameter of the inhibition zone (DIZ) [24]: inactive; zone of inhibition at 1000 µg/disc [25]: 9 mm; zone of inhibition at 500 µg/disc [26]: 8 mm; zone of inhibition at 1000 µg/disc [27]: 13 mm; zone of inhibition at 500 µg/disc [28]: 8 mm; zone of inhibition at 500 µg/disc [29]: 7 mm; zone of inhibition at 500 µg/disc ([30]; NCIM 2155, 24 h, read-out: DIZ): 10 mm; MIC [31]: 3.9 µg/mL (≈ 10.1 µM); zone of inhibition at 1000 µg/disc ([32]; NCIM 2155, 24 h, read-out: DIZ): 13 mm
